Measurements: ChEMBL document CHEMBL3112470, “Design and synthesis of N₁-aryl-benzimidazoles 2-substituted as novel HIV-1 non-nucleoside reverse transcriptase inhibitors” (Bioorg Med Chem, 2014)
Activity calls are given as the source filed them. No cut-off for these calls is given here.

Biological target: Human immunodeficiency virus type 1 reverse transcriptase (Human immunodeficiency virus 1, UniProt Q72547)
Experiment: Inhibition of GST-tagged recombinant wild type HIV-1 reverse transcriptase p66/p51 RNA-dependent DNA polymerase activity expressed in Escherichia coli JM109 using dTTP as substrate after 40 mins by spectrofluorometric analysis
Details: not given

| Structure (SMILES) | IC50 |
| --- | --- |
| Cc1cc(C)cc(Cn2c(SCC(=O)Nc3ccccc3[N+](=O)[O-])nc3ccc(Cl)cc32)c1 | > 249 µM |
| Cc1cc(C)cc(S(=O)(=O)n2c(SCC(=O)Nc3ccc(C)cc3Cl)nc3ccc(Cl)cc32)c1 | 46.4 µM |
| Cc1cc(C)cc(S(=O)(=O)n2c(SCC(=O)Nc3ccccc3[N+](=O)[O-])nc3ccc(Cl)cc32)c1 | 37 µM |
| Cc1cc(C)cc(Cn2c(=S)[nH]c3ccccc32)c1 | 27.2 µM |
| Cc1cc(C)cc(S(=O)(=O)n2c(SCC(=O)Nc3ccc(S(N)(=O)=O)cc3Cl)nc3ccc(Cl)cc32)c1 | 3.04 µM |
| Cc1cc(C)cc(Cn2c(SCC(=O)Nc3ccc(C)cc3Cl)nc3ccccc32)c1 | 179 µM |
| Cc1cc(C)cc(S(=O)(=O)n2c(SCC(=O)Nc3ccc(C)cc3Cl)nc3ccccc32)c1 | 0.55 µM |
| Cc1cc(C)cc(Cn2c(SCC(=O)Nc3ccccc3[N+](=O)[O-])nc3ccccc32)c1 | 3.91 µM |
| Cc1cc(C)cc(Cn2c(SCC(=O)Nc3ccc(S(N)(=O)=O)cc3Cl)nc3ccc(Cl)cc32)c1 | 86.6 µM |
| Cc1cc(C)cc(Cn2c(SCC(=O)Nc3ccc(S(C)(=O)=O)cc3Cl)nc3ccc(Cl)cc32)c1 | 70.5 µM |
| COC(=O)c1ccc(NC(=O)CSc2nc3ccccc3n2S(=O)(=O)c2cc(C)cc(C)c2)c(Cl)c1 | 162 µM |
| Cc1cc(C)cc(S(=O)(=O)n2c(SCC(=O)Nc3ccc(S(C)(=O)=O)cc3Cl)nc3ccc(Cl)cc32)c1 | 2.61 µM |
| Cc1cc(C)cc(S(=O)(=O)n2c(=S)[nH]c3ccccc32)c1 | 1.35 µM |
| Cc1cc(C)cc(Cn2c(SCC(=O)Nc3ccccc3Cl)nc3ccccc32)c1 | 42.1 µM |

Test system: Human immunodeficiency virus 1
Experiment: Antiviral activity against NNRTI-resistant HIV-1 RES056 harboring reverse transcriptase K103N/Y181C double mutant
Assay type: functional, organism-based
Details: not given
Outline: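 MT-4 cells were infected with virus at about 100 times the CCID50 per ml of cell suspension and mixed with serial compound dilutions. They were incubated 5 days at 37 °C, then viable cells were counted. EC50 is the concentration that reduces virus-induced cytopathic effect by 50%. Cytotoxicity was measured in parallel in MT-4 cells.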

| Structure (SMILES) | Activity |
| --- | --- |
| Cc1cc(C)cc(Cn2c(SCC(=O)Nc3ccccc3[N+](=O)[O-])nc3ccc(Cl)cc32)c1 | inactive |
| Cc1cc(C)cc(S(=O)(=O)n2c(SCC(=O)Nc3ccc(C)cc3Cl)nc3ccc(Cl)cc32)c1 | inactive |
| Cc1cc(C)cc(S(=O)(=O)n2c(SCC(=O)Nc3ccccc3[N+](=O)[O-])nc3ccc(Cl)cc32)c1 | inactive |
| Cc1cc(C)cc(Cn2c(=S)[nH]c3ccccc32)c1 | inactive |
| Cc1cc(C)cc(S(=O)(=O)n2c(SCC(=O)Nc3ccc(S(N)(=O)=O)cc3Cl)nc3ccc(Cl)cc32)c1 | inactive |
| Cc1cc(C)cc(Cn2c(SCC(=O)Nc3ccc(C)cc3Cl)nc3ccccc32)c1 | inactive |
| Cc1cc(C)cc(S(=O)(=O)n2c(SCC(=O)Nc3ccc(C)cc3Cl)nc3ccccc32)c1 | inactive |
| Cc1cc(C)cc(Cn2c(SCC(=O)Nc3ccccc3[N+](=O)[O-])nc3ccccc32)c1 | inactive |
| Cc1cc(C)cc(Cn2c(SCC(=O)Nc3ccc(S(N)(=O)=O)cc3Cl)nc3ccc(Cl)cc32)c1 | inactive |
| Cc1cc(C)cc(Cn2c(SCC(=O)Nc3ccc(S(C)(=O)=O)cc3Cl)nc3ccc(Cl)cc32)c1 | inactive |
| COC(=O)c1ccc(NC(=O)CSc2nc3ccccc3n2S(=O)(=O)c2cc(C)cc(C)c2)c(Cl)c1 | inactive |
| Cc1cc(C)cc(S(=O)(=O)n2c(SCC(=O)Nc3ccc(S(C)(=O)=O)cc3Cl)nc3ccc(Cl)cc32)c1 | inactive |
| Cc1cc(C)cc(S(=O)(=O)n2c(=S)[nH]c3ccccc32)c1 | inactive |
| Cc1cc(C)cc(Cn2c(SCC(=O)Nc3ccccc3Cl)nc3ccccc32)c1 | inactive |

Test system: Human immunodeficiency virus 1
Experiment: Antiviral activity against HIV-1 3B infected in human MT4 cells assessed as inhibition of virus-induced cytopathic effect after 5 days
Assay type: functional, organism-based
Details: Human immunodeficiency virus 1, 3B, MT4, 120 h
Outline: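 MT-4 cells infected with HIV-1 IIIB at ~100 times the CCID50 per ml, mixed 1:1 with serial compound dilutions, incubated at 37 °C for 5 days. Viable cell number then determined. EC50 = concentration reducing virus-induced cytopathicity by 50%.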

| Structure (SMILES) | EC50 |
| --- | --- |
| Cc1cc(C)cc(Cn2c(SCC(=O)Nc3ccccc3[N+](=O)[O-])nc3ccc(Cl)cc32)c1 | ≥ 26 µM |
| Cc1cc(C)cc(S(=O)(=O)n2c(SCC(=O)Nc3ccc(C)cc3Cl)nc3ccc(Cl)cc32)c1 | 1.57 µM |
| Cc1cc(C)cc(S(=O)(=O)n2c(SCC(=O)Nc3ccccc3[N+](=O)[O-])nc3ccc(Cl)cc32)c1 | 1.3 µM |
| Cc1cc(C)cc(Cn2c(=S)[nH]c3ccccc32)c1 | 1.3 µM |
| Cc1cc(C)cc(S(=O)(=O)n2c(SCC(=O)Nc3ccc(S(N)(=O)=O)cc3Cl)nc3ccc(Cl)cc32)c1 | 0.62 µM |
| Cc1cc(C)cc(Cn2c(SCC(=O)Nc3ccc(C)cc3Cl)nc3ccccc32)c1 | 1.53 µM |
| Cc1cc(C)cc(S(=O)(=O)n2c(SCC(=O)Nc3ccc(C)cc3Cl)nc3ccccc32)c1 | 0.04 µM |
| Cc1cc(C)cc(Cn2c(SCC(=O)Nc3ccccc3[N+](=O)[O-])nc3ccccc32)c1 | 1.05 µM |
| Cc1cc(C)cc(Cn2c(SCC(=O)Nc3ccc(S(N)(=O)=O)cc3Cl)nc3ccc(Cl)cc32)c1 | ≥ 22.6 µM |
| Cc1cc(C)cc(Cn2c(SCC(=O)Nc3ccc(S(C)(=O)=O)cc3Cl)nc3ccc(Cl)cc32)c1 | > 88.8 µM |
| COC(=O)c1ccc(NC(=O)CSc2nc3ccccc3n2S(=O)(=O)c2cc(C)cc(C)c2)c(Cl)c1 | 0.11 µM |
| Cc1cc(C)cc(S(=O)(=O)n2c(SCC(=O)Nc3ccc(S(C)(=O)=O)cc3Cl)nc3ccc(Cl)cc32)c1 | 0.5 µM |
| Cc1cc(C)cc(S(=O)(=O)n2c(=S)[nH]c3ccccc32)c1 | 0.09 µM |
| Cc1cc(C)cc(Cn2c(SCC(=O)Nc3ccccc3Cl)nc3ccccc32)c1 | 1.12 µM |

Test system: not listed separately
Experiment: Cytotoxicity against human MT4 cells assessed as cell viability
Assay type: cell-based
Details: not given
Outline: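 Uninfected MT-4 cells run in parallel with the antiviral assay. CC50 = concentration reducing MT-4 cell viability by 50%.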

| Structure (SMILES) | CC50 |
| --- | --- |
| Cc1cc(C)cc(Cn2c(SCC(=O)Nc3ccccc3[N+](=O)[O-])nc3ccc(Cl)cc32)c1 | 131 µM |
| Cc1cc(C)cc(S(=O)(=O)n2c(SCC(=O)Nc3ccc(C)cc3Cl)nc3ccc(Cl)cc32)c1 | > 234 µM |
| Cc1cc(C)cc(S(=O)(=O)n2c(SCC(=O)Nc3ccccc3[N+](=O)[O-])nc3ccc(Cl)cc32)c1 | > 235 µM |
| Cc1cc(C)cc(Cn2c(=S)[nH]c3ccccc32)c1 | 5.74 µM |
| Cc1cc(C)cc(S(=O)(=O)n2c(SCC(=O)Nc3ccc(S(N)(=O)=O)cc3Cl)nc3ccc(Cl)cc32)c1 | 23.4 µM |
| Cc1cc(C)cc(Cn2c(SCC(=O)Nc3ccc(C)cc3Cl)nc3ccccc32)c1 | 49.1 µM |
| Cc1cc(C)cc(S(=O)(=O)n2c(SCC(=O)Nc3ccc(C)cc3Cl)nc3ccccc32)c1 | 5.4 µM |
| Cc1cc(C)cc(Cn2c(SCC(=O)Nc3ccccc3[N+](=O)[O-])nc3ccccc32)c1 | 194 µM |
| Cc1cc(C)cc(Cn2c(SCC(=O)Nc3ccc(S(N)(=O)=O)cc3Cl)nc3ccc(Cl)cc32)c1 | ≥ 18.6 µM |
| Cc1cc(C)cc(Cn2c(SCC(=O)Nc3ccc(S(C)(=O)=O)cc3Cl)nc3ccc(Cl)cc32)c1 | 88.8 µM |
| COC(=O)c1ccc(NC(=O)CSc2nc3ccccc3n2S(=O)(=O)c2cc(C)cc(C)c2)c(Cl)c1 | 145 µM |
| Cc1cc(C)cc(S(=O)(=O)n2c(SCC(=O)Nc3ccc(S(C)(=O)=O)cc3Cl)nc3ccc(Cl)cc32)c1 | 3.59 µM |
| Cc1cc(C)cc(S(=O)(=O)n2c(=S)[nH]c3ccccc32)c1 | 41 µM |
| Cc1cc(C)cc(Cn2c(SCC(=O)Nc3ccccc3Cl)nc3ccccc32)c1 | 111 µM |

Test system: not listed separately
Experiment: Selectivity index, ratio of CC50 for human MT4 cells to EC50 for HIV-1 3B
Assay type: toxicity, cell-based
Details: read-out: Ratio CC50/EC50
Outline: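 Calculated as CC50/EC50, both from MT-4 cells: CC50 from the parallel viability assay, EC50 from the 5-day HIV-1 IIIB cytopathicity assay.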

| Structure (SMILES) | selectivity ratio |
| --- | --- |
| Cc1cc(C)cc(Cn2c(SCC(=O)Nc3ccccc3[N+](=O)[O-])nc3ccc(Cl)cc32)c1 | ≤ 5 |
| Cc1cc(C)cc(S(=O)(=O)n2c(SCC(=O)Nc3ccc(C)cc3Cl)nc3ccc(Cl)cc32)c1 | > 149 |
| Cc1cc(C)cc(S(=O)(=O)n2c(SCC(=O)Nc3ccccc3[N+](=O)[O-])nc3ccc(Cl)cc32)c1 | > 182 |
| Cc1cc(C)cc(Cn2c(=S)[nH]c3ccccc32)c1 | 4 |
| Cc1cc(C)cc(S(=O)(=O)n2c(SCC(=O)Nc3ccc(S(N)(=O)=O)cc3Cl)nc3ccc(Cl)cc32)c1 | 38 |
| Cc1cc(C)cc(Cn2c(SCC(=O)Nc3ccc(C)cc3Cl)nc3ccccc32)c1 | 32.1 |
| Cc1cc(C)cc(S(=O)(=O)n2c(SCC(=O)Nc3ccc(C)cc3Cl)nc3ccccc32)c1 | 135 |
| Cc1cc(C)cc(Cn2c(SCC(=O)Nc3ccccc3[N+](=O)[O-])nc3ccccc32)c1 | 184 |
| Cc1cc(C)cc(Cn2c(SCC(=O)Nc3ccc(S(N)(=O)=O)cc3Cl)nc3ccc(Cl)cc32)c1 | < 1 |
| Cc1cc(C)cc(Cn2c(SCC(=O)Nc3ccc(S(C)(=O)=O)cc3Cl)nc3ccc(Cl)cc32)c1 | < 1 |
| COC(=O)c1ccc(NC(=O)CSc2nc3ccccc3n2S(=O)(=O)c2cc(C)cc(C)c2)c(Cl)c1 | 1320 |
| Cc1cc(C)cc(S(=O)(=O)n2c(SCC(=O)Nc3ccc(S(C)(=O)=O)cc3Cl)nc3ccc(Cl)cc32)c1 | 7 |
| Cc1cc(C)cc(S(=O)(=O)n2c(=S)[nH]c3ccccc32)c1 | 455 |
| Cc1cc(C)cc(Cn2c(SCC(=O)Nc3ccccc3Cl)nc3ccccc32)c1 | 99 |

Test system: Human immunodeficiency virus 2
Experiment: Antiviral activity against HIV-2 ROD
Assay type: functional, organism-based
Details: ISOLATE ROD

| Structure (SMILES) | Activity |
| --- | --- |
| Cc1cc(C)cc(Cn2c(SCC(=O)Nc3ccccc3[N+](=O)[O-])nc3ccc(Cl)cc32)c1 | inactive |
| Cc1cc(C)cc(S(=O)(=O)n2c(SCC(=O)Nc3ccc(C)cc3Cl)nc3ccc(Cl)cc32)c1 | inactive |
| Cc1cc(C)cc(S(=O)(=O)n2c(SCC(=O)Nc3ccccc3[N+](=O)[O-])nc3ccc(Cl)cc32)c1 | inactive |
| Cc1cc(C)cc(Cn2c(=S)[nH]c3ccccc32)c1 | inactive |
| Cc1cc(C)cc(S(=O)(=O)n2c(SCC(=O)Nc3ccc(S(N)(=O)=O)cc3Cl)nc3ccc(Cl)cc32)c1 | inactive |
| Cc1cc(C)cc(Cn2c(SCC(=O)Nc3ccc(C)cc3Cl)nc3ccccc32)c1 | inactive |
| Cc1cc(C)cc(S(=O)(=O)n2c(SCC(=O)Nc3ccc(C)cc3Cl)nc3ccccc32)c1 | inactive |
| Cc1cc(C)cc(Cn2c(SCC(=O)Nc3ccccc3[N+](=O)[O-])nc3ccccc32)c1 | inactive |
| Cc1cc(C)cc(Cn2c(SCC(=O)Nc3ccc(S(N)(=O)=O)cc3Cl)nc3ccc(Cl)cc32)c1 | inactive |
| Cc1cc(C)cc(Cn2c(SCC(=O)Nc3ccc(S(C)(=O)=O)cc3Cl)nc3ccc(Cl)cc32)c1 | inactive |
| COC(=O)c1ccc(NC(=O)CSc2nc3ccccc3n2S(=O)(=O)c2cc(C)cc(C)c2)c(Cl)c1 | inactive |
| Cc1cc(C)cc(S(=O)(=O)n2c(SCC(=O)Nc3ccc(S(C)(=O)=O)cc3Cl)nc3ccc(Cl)cc32)c1 | inactive |
| Cc1cc(C)cc(S(=O)(=O)n2c(=S)[nH]c3ccccc32)c1 | inactive |
| Cc1cc(C)cc(Cn2c(SCC(=O)Nc3ccccc3Cl)nc3ccccc32)c1 | inactive |
